Active and inactive are the calls of the source. The calls are words filed in the database; no cut-off is given here.
system: CCRF-CEM; test: Cytotoxicity against human CEM cells after 72 hrs; assay type: functional, cell-based; conditions: not given
In short: (§1)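 Human transformed T-lymphocytes exposed to a range of compound concentrations at 37 °C for 72 h. IC50 is the concentration giving 50% inhibition of cell growth.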

Compound	IC50
CN(C)CC(CSCCO)C(=O)c1ccc([N+](=O)[O-])cc1 (stereo not given)	> 500 µM
COc1ccc(C(=O)C(CO)CN(C)C)cc1 (stereo not given)	1.15 µM
CN(C)CC(CO)C(=O)c1ccc(Cl)cc1 (stereo not given)	33.1 µM
C=C(CN(C)C)C(=O)c1ccc(OC)cc1	10.6 µM
C=C(CN(C)C)C(=O)c1ccccc1	65.6 µM

system: not listed separately; test: Cytotoxicity against human HPLF cells; assay type: cell-based; conditions: not given
In short: (§2)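 CC50 is the concentration killing 50% of cells, tested up to a highest concentration of 400 μM. Each value is the average of two independent determinations.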

Compound	CC50
CN(C)CC(CSCCO)C(=O)c1ccc([N+](=O)[O-])cc1 (stereo not given)	400 µM
COc1ccc(C(=O)C(CO)CN(C)C)cc1 (stereo not given)	4.9 µM
CN(C)CC(CO)C(=O)c1ccc(Cl)cc1 (stereo not given)	12 µM
N[C@@H](Cc1ccc(N(CCCl)CCCl)cc1)C(=O)O [MELPHALAN]	> 200 µM
C=C(CN(C)C)C(=O)c1ccc(OC)cc1	9.2 µM
C=C(CN(C)C)C(=O)c1ccccc1	52 µM

system: HL-60; test: Induction of apoptosis assessed as activation of caspase 3 activity in human HL60 cells after 4 hrs; assay type: functional, cell-based; conditions: not given
In short: (§3)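 Caspase activation measured in neoplastic cells seeded at 4 × 10^4 cells and incubated with compound for 4 h. Each value is the mean of two or three experiments.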

Compound	Activity
C=C(CN(C)C)C(=O)c1ccc(OC)cc1	Active

system: L1210; test: Cytotoxicity against mouse L1210 cells after 72 hrs; assay type: functional, cell-based; conditions: L1210, 72 h

Compound	IC50
C=C(CN(C)C)C(=O)c1ccc(OC)cc1	5.08 µM
C=C(CN(C)C)C(=O)c1ccccc1	52.2 µM

system: HSC-4; test: Cytotoxicity against human HSC4 cells; assay type: functional; conditions: not given; in short: as §2

Compound	CC50
CN(C)CC(CSCCO)C(=O)c1ccc([N+](=O)[O-])cc1 (stereo not given)	264 µM
COc1ccc(C(=O)C(CO)CN(C)C)cc1 (stereo not given)	5.2 µM
CN(C)CC(CO)C(=O)c1ccc(Cl)cc1 (stereo not given)	8 µM
N[C@@H](Cc1ccc(N(CCCl)CCCl)cc1)C(=O)O [MELPHALAN]	81 µM
C=C(CN(C)C)C(=O)c1ccc(OC)cc1	6.1 µM
C=C(CN(C)C)C(=O)c1ccccc1	33 µM

system: RPMI-8226; test: Cytotoxicity against human RPMI8226 cells; assay type: functional, cell-based; conditions: not given
In short: (§4)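 Part of a human tumour cell line panel screen run by a literature procedure with compounds at 10−8–10−4 M. GI50 is the concentration giving 50% growth inhibition. Where 50% inhibition was not reached at 100 μM, 100 μM was used as the value.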

Compound	IC50
CN(C)CC(CSCCO)C(=O)c1ccc([N+](=O)[O-])cc1 (stereo not given)	38 µM
COc1ccc(C(=O)C(CO)CN(C)C)cc1 (stereo not given)	20 µM
N[C@@H](Cc1ccc(N(CCCl)CCCl)cc1)C(=O)O [MELPHALAN]	66.1 µM
C=C(CN(C)C)C(=O)c1ccc(OC)cc1	21.4 µM
C=C(CN(C)C)C(=O)c1ccccc1	1.91 µM

system: not listed separately; test: Cytotoxicity against human HGF cells; assay type: cell-based; conditions: not given; in short: as §2

Compound	CC50
CN(C)CC(CSCCO)C(=O)c1ccc([N+](=O)[O-])cc1 (stereo not given)	390 µM
COc1ccc(C(=O)C(CO)CN(C)C)cc1 (stereo not given)	4 µM
CN(C)CC(CO)C(=O)c1ccc(Cl)cc1 (stereo not given)	5.8 µM
N[C@@H](Cc1ccc(N(CCCl)CCCl)cc1)C(=O)O [MELPHALAN]	> 200 µM
C=C(CN(C)C)C(=O)c1ccc(OC)cc1	6.8 µM
C=C(CN(C)C)C(=O)c1ccccc1	26 µM

system: L1210; test: Cytotoxicity against mouse L1210 cells after 48 hrs; conditions: L1210, 48 h

Compound	IC50
CN(C)CC(CSCCO)C(=O)c1ccc([N+](=O)[O-])cc1 (stereo not given)	> 500 µM
COc1ccc(C(=O)C(CO)CN(C)C)cc1 (stereo not given)	1.57 µM
CN(C)CC(CO)C(=O)c1ccc(Cl)cc1 (stereo not given)	22 µM

system: HSC-2; test: Cytotoxicity against human HSC2 cells; assay type: functional; conditions: not given; in short: as §2

Compound	CC50
CN(C)CC(CSCCO)C(=O)c1ccc([N+](=O)[O-])cc1 (stereo not given)	165 µM
COc1ccc(C(=O)C(CO)CN(C)C)cc1 (stereo not given)	2.5 µM
CN(C)CC(CO)C(=O)c1ccc(Cl)cc1 (stereo not given)	6 µM
N[C@@H](Cc1ccc(N(CCCl)CCCl)cc1)C(=O)O [MELPHALAN]	35 µM
C=C(CN(C)C)C(=O)c1ccc(OC)cc1	5.9 µM
C=C(CN(C)C)C(=O)c1ccccc1	29 µM

system: K562; test: Cytotoxicity against human K562 cells; assay type: functional, cell-based; conditions: not given; in short: as §4

Compound	IC50
CN(C)CC(CSCCO)C(=O)c1ccc([N+](=O)[O-])cc1 (stereo not given)	> 100 µM
COc1ccc(C(=O)C(CO)CN(C)C)cc1 (stereo not given)	0.49 µM
CN(C)CC(CO)C(=O)c1ccc(Cl)cc1 (stereo not given)	0.33 µM
C=C(CN(C)C)C(=O)c1ccc(OC)cc1	1.05 µM
C=C(CN(C)C)C(=O)c1ccccc1	2.19 µM

system: HL-60; test: Induction of apoptosis assessed as activation of caspase 8 activity in human HL60 cells after 4 hrs; assay type: functional, cell-based; conditions: not given; in short: as §3

Compound	Activity
C=C(CN(C)C)C(=O)c1ccc(OC)cc1	Active

system: HL-60; test: Induction of apoptosis in human HL60 cells after 6 hrs; assay type: functional, cell-based; conditions: not given
In short: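 Apoptosis read out as DNA fragmentation. 5 × 10^5 cells were incubated for 6 h with 0.5, 1, 2, 4, 8 or 16 μM compound. DNA was run alongside a molecular weight marker and scored for an internucleosomal ladder versus a smear. The experiment was repeated.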

Compound	Activity
C=C(CN(C)C)C(=O)c1ccc(OC)cc1	Active

system: not listed separately; test: Cytotoxicity against human Molt4/C8 cells after 72 hrs; assay type: functional, cell-based; conditions: MOLT-4, 72 h; in short: as §1

Compound	IC50
CN(C)CC(CSCCO)C(=O)c1ccc([N+](=O)[O-])cc1 (stereo not given)	> 500 µM
COc1ccc(C(=O)C(CO)CN(C)C)cc1 (stereo not given)	4.9 µM
CN(C)CC(CO)C(=O)c1ccc(Cl)cc1 (stereo not given)	30.9 µM
C=C(CN(C)C)C(=O)c1ccc(OC)cc1	21.3 µM
C=C(CN(C)C)C(=O)c1ccccc1	146 µM

system: CCRF-CEM; test: Cytotoxicity against human CCRF-CEM cells; assay type: functional, cell-based; conditions: not given; in short: as §4

Compound	IC50
CN(C)CC(CSCCO)C(=O)c1ccc([N+](=O)[O-])cc1 (stereo not given)	> 100 µM
CN(C)CC(CO)C(=O)c1ccc(Cl)cc1 (stereo not given)	0.32 µM
N[C@@H](Cc1ccc(N(CCCl)CCCl)cc1)C(=O)O [MELPHALAN]	6.17 µM
C=C(CN(C)C)C(=O)c1ccc(OC)cc1	0.37 µM
C=C(CN(C)C)C(=O)c1ccccc1	0.4 µM

system: SR; test: Cytotoxicity against human SR cells; assay type: cell-based; conditions: not given; in short: as §4

Compound	IC50
CN(C)CC(CSCCO)C(=O)c1ccc([N+](=O)[O-])cc1 (stereo not given)	> 100 µM
CN(C)CC(CO)C(=O)c1ccc(Cl)cc1 (stereo not given)	0.63 µM
C=C(CN(C)C)C(=O)c1ccc(OC)cc1	14.5 µM
C=C(CN(C)C)C(=O)c1ccccc1	0.55 µM

system: HL-60; test: Cytotoxicity against human HL60 cells; assay type: functional; conditions: not given; in short: as §2

Compound	CC50
CN(C)CC(CSCCO)C(=O)c1ccc([N+](=O)[O-])cc1 (stereo not given)	353 µM
COc1ccc(C(=O)C(CO)CN(C)C)cc1 (stereo not given)	0.46 µM
CN(C)CC(CO)C(=O)c1ccc(Cl)cc1 (stereo not given)	< 3.1 µM
N[C@@H](Cc1ccc(N(CCCl)CCCl)cc1)C(=O)O [MELPHALAN]	6 µM
C=C(CN(C)C)C(=O)c1ccc(OC)cc1	< 3.4 µM
C=C(CN(C)C)C(=O)c1ccccc1	12 µM

system: not listed separately; test: Cytotoxicity against human HPC cells; assay type: cell-based; conditions: not given; in short: as §2

Compound	CC50
CN(C)CC(CSCCO)C(=O)c1ccc([N+](=O)[O-])cc1 (stereo not given)	400 µM
COc1ccc(C(=O)C(CO)CN(C)C)cc1 (stereo not given)	5.3 µM
CN(C)CC(CO)C(=O)c1ccc(Cl)cc1 (stereo not given)	5.4 µM
N[C@@H](Cc1ccc(N(CCCl)CCCl)cc1)C(=O)O [MELPHALAN]	> 200 µM
C=C(CN(C)C)C(=O)c1ccc(OC)cc1	5.1 µM
C=C(CN(C)C)C(=O)c1ccccc1	31 µM

system: HSC-2; test: Induction of apoptosis assessed as activation of caspase 3 activity in human HSC2 cells after 4 hrs; assay type: functional, cell-based; conditions: not given; in short: as §3

Compound	Activity
C=C(CN(C)C)C(=O)c1ccc(OC)cc1	Active

system: HL-60; test: Induction of apoptosis assessed as activation of caspase 9 activity in human HL60 cells after 4 hrs; assay type: functional, cell-based; conditions: not given; in short: as §3

Compound	Activity
C=C(CN(C)C)C(=O)c1ccc(OC)cc1	Active

— ChEMBL document CHEMBL1150245, “1-Aryl-2-dimethylaminomethyl-2-propen-1-one hydrochlorides and related adducts: A quest for selective cytotoxicity for malignant cells” (Bioorg Med Chem, 2008)
